Assay results reported in ChEMBL document CHEMBL1131199, “Structure-activity of novel rhodacyanine dyes as antitumor agents” (J Med Chem, 1998).

How the values were obtained:
[1] = The solubility in water was determined; type: ADME
CX-1 = test: In vitro inhibition of growth of human carcinoma CX-1 cell line (clonogenic assay).; type: functional, cell-based
KB = test: In vitro inhibition of growth of KB cells (cytotoxic assay).; type: functional, cell-based, Homo sapiens
[2] = The solubility in 0.9% saline was determined; type: ADME
Mus musculus [3] = test: In vivo ratio of median survival time of drug-treated to control, untreated tumor-bearing mice at a dose of 5 mg/kg for 4 day; type: functional
Mus musculus [4] = test: Tumor inhibition (TI) ratio at a dose of 3 mg/kg for 4 day; type: functional
Method in brief: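 BDF1 mice (male, inbred, 5-week-old, ~1 week acclimation) implanted sc with 5 × 10^5 CA755 cells; compound given iv in 0.9% saline (0.2 mL/20 g body weight), 3 mg/kg/day × 4. Tumors weighed at day 11; inhibition (%) = (A − B)/A × 100, A and B being mean control and treated tumor weights. Five mice per group; Bartlett's, Dunnett's, Scheffé's tests.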

[5] = Lethal dose when administered intraperitoneally; type: toxicity; conditions: mouse, ip
[6] = Lethal dose when administered intravenously; type: toxicity; conditions: mouse, iv
CV-1 [7] = test: Compound was tested in vitro for inhibition of growth of cytotoxic CV-1 cell line; type: functional, cell-based, Homo sapiens; conditions: Chlorocebus aethiops
Mus musculus [8] = test: In vivo ratio of median survival time of drug-treated to control, untreated tumor-bearing mice at a dose of 4 mg/kg for 5 days; type: functional
Method in brief: (§1)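 Male Swiss nu/nu mice, about 5 weeks old, acclimated 1 week. LOX melanoma was first grown sc in nude mice, then made into a single-cell suspension with RBCs lysed by ammonium chloride. Each mouse got 2×10^6 LOX cells ip in PBS. From the next day, compound was given ip in 45% hydroxypropyl β-cyclodextrin in water. T/C is median survival of treated over untreated controls, as a percentage. Five mice per group.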

Mus musculus [9] = test: In vivo ratio of median survival time of drug-treated to control, untreated tumor-bearing mice at a dose of 5 mg/kg for 3 days; type: functional
CV-1 [10] = test: The IC50 value for 50%inhibition of cells on clonogenic CV-1 […] cytotoxic cell lines.; type: functional, cell-based; conditions: Chlorocebus aethiops
Method in brief: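 CV-1 cytotoxicity assay: cells seeded at 4×10^4 per 20 mm plate at 37 °C in 5% CO2. Next day, cells were exposed to varying compound concentrations for 1 week, stained with crystal violet, and viable cells counted.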

Mus musculus [11] = test: In vivo ratio of median survival time of drug-treated to control, untreated tumor-bearing mice at a dose of 5 mg/kg for 5 days; type: functional
Mus musculus [12] = test: In vivo ratio of median survival time of drug-treated to control, untreated tumor-bearing mice at a dose of 2 mg/kg for 5 days; type: functional
Mus musculus [13] = test: In vivo ratio of median survival time of drug-treated to control, untreated tumor-bearing mice at a dose of 10 mg/kg for 5 days; type: functional
Mus musculus [14] = test: In vivo ratio of median survival time of drug-treated to control, untreated tumor-bearing mice at a dose of 10 mg/kg for 1 day; type: functional
Mus musculus [15] = test: In vivo ratio of median survival time of drug-treated to control, untreated tumor-bearing mice at a dose of 7 mg/kg for 5 days; type: functional; method in brief: as §1
Mus musculus [16] = test: In vivo ratio of median survival time of drug-treated to control, untreated tumor-bearing mice at a dose of 4 mg/kg for 7 days; type: functional
Mus musculus [17] = test: Tumor inhibition (TI) ratio at a dose of 1 mg/kg for 4 day; type: functional

CCn1c(=O)/c(=C2\Sc3ccccc3N2C)s/c1=C\c1cccc[n+]1CC.[I-]
solubility [1]: 200 µg/mL
IC50 (CX-1; cx-1): 800 nM
IC50 (KB; kb): 46800 nM
solubility [2]: < 100 µg/mL

CCn1c(=O)/c(=C2\Sc3ccccc3N2C)s/c1=C\c1cccc[n+]1CC.[Cl-]
solubility [1]: > 5000 µg/mL
IC50 (KB; kb): 810 nM
T/C (Mus musculus [3]): >344%
TI (Mus musculus [4]): 75.5%
LD50 [5]: 50 mg/kg
LD50 [6]: 20 mg/kg
solubility [2]: > 5000 µg/mL

CCn1c(=O)/c(=C2\Oc3ccccc3N2C)s/c1=C\c1cccc[n+]1CC
IC50 (CX-1; Homo sapiens, CX-1): > 2400 nM
IC50 (KB; Homo sapiens, KB): 3730 nM

CCN1CCS/C1=C\C=c1/s/c(=C\c2sc3c4ccccc4ccc3[n+]2C)n(CC)c1=O
IC50 (CX-1; Homo sapiens, CX-1): 30 nM
IC50 (KB; Homo sapiens, KB): 490 nM

CC(=O)[O-].CCn1c(=O)/c(=C2\Sc3ccccc3N2C)s/c1=C\c1scc(C)[n+]1CC
IC50 (CV-1 [7]): 23600 nM
IC50 (CX-1; Homo sapiens, CX-1): 110 nM
IC50 (KB; Homo sapiens, KB): 950 nM
T/C (Mus musculus [8]): >173%
LD50 [5]: 30 mg/kg
LD50 [6]: 20 mg/kg

CCn1c(=O)/c(=C/C=C2/N(C)c3ccccc3C2(C)C)s/c1=C\c1oc2c3ccccc3ccc2[n+]1CC.Cc1ccc(S(=O)(=O)[O-])cc1
IC50 (CX-1; Homo sapiens, CX-1): 10 nM
IC50 (KB; Homo sapiens, KB): 270 nM
T/C (Mus musculus [9]): 94%

CC(=O)[O-].CCn1c(=O)/c(=C2\Sc3ccccc3N2C)s/c1=C\c1cccc[n+]1CC
solubility [1]: > 5000 µg/mL
IC50 (CV-1 [10]): 63200 nM
IC50 (CX-1; cx-1): 1100 nM
IC50 (KB; kb): 860 nM
T/C (Mus musculus [11]): >310%
TI (Mus musculus [4]): 76.5%
LD50 [5]: 50 mg/kg
LD50 [6]: 20 mg/kg
solubility [2]: > 5000 µg/mL

CC(=O)[O-].CCn1c(=O)/c(=C2\Sc3ccccc3N2C)s/c1=C\C1=[N+](CC)CCS1
IC50 (CV-1 [7]): 13200 nM
IC50 (CX-1; Homo sapiens, CX-1): 1040 nM
IC50 (KB; Homo sapiens, KB): 6220 nM
T/C (Mus musculus [12]): 133%
LD50 [5]: 40 mg/kg
LD50 [6]: 15 mg/kg

CCn1c(=O)/c(=C/C=C2\Sc3ccc4ccccc4c3N2C)s/c1=C\c1scc(C)[n+]1CC
IC50 (CX-1; Homo sapiens, CX-1): > 1800 nM
IC50 (KB; Homo sapiens, KB): 2000 nM

CCN1/C(=C/C=c2\s/c(=C\c3sc4ccc5ccccc5c4[n+]3CC)n(CC)c2=O)Sc2ccc3ccccc3c21.Cc1ccc(S(=O)(=O)[O-])cc1
IC50 (CX-1; Homo sapiens, CX-1): 40 nM
IC50 (KB; Homo sapiens, KB): 210 nM
T/C (Mus musculus [13]): 126%

CC(=O)[O-].CCn1c(=O)/c(=C2\Sc3ccccc3N2C)s/c1=C\c1ccc2ccccc2[n+]1CC
IC50 (CV-1 [7]): 8700 nM
IC50 (CX-1; Homo sapiens, CX-1): 280 nM
IC50 (KB; Homo sapiens, KB): 280 nM
T/C (Mus musculus [12]): 124%
LD50 [5]: 30 mg/kg
LD50 [6]: 10 mg/kg

CC(=O)[O-].CCn1c(=O)/c(=C2\Sc3ccccc3N2C)s/c1=C\c1oc2ccccc2[n+]1CC
IC50 (CV-1 [7]): 14700 nM
IC50 (CX-1; Homo sapiens, CX-1): 180 nM
IC50 (KB; Homo sapiens, KB): 1130 nM
T/C (Mus musculus [11]): 140%
LD50 [5]: 10 mg/kg
LD50 [6]: > 10 mg/kg

CC(=O)[O-].CCN1C(C)=CS/C1=C\C=c1/s/c(=C\c2sc3ccccc3[n+]2CC)n(CC)c1=O
IC50 (CX-1; Homo sapiens, CX-1): 60 nM
IC50 (KB; Homo sapiens, KB): 250 nM
T/C (Mus musculus [14]): 138%

CC(=O)[O-].CCn1c(=O)/c(=C2\Sc3ccc4ccccc4c3N2C)s/c1=C\c1oc2c3ccccc3ccc2[n+]1CC
IC50 (CX-1; Homo sapiens, CX-1): 680 nM
IC50 (KB; Homo sapiens, KB): 80 nM
T/C (Mus musculus [12]): 120%

CCN1C=CC=C/C1=C\C=c1/s/c(=C\c2sc3ccc4ccccc4c3[n+]2CC)n(CC)c1=O.[Cl-]
IC50 (CX-1; Homo sapiens, CX-1): 80 nM
IC50 (KB; Homo sapiens, KB): 770 nM
T/C (Mus musculus [8]): 122%

CCN1CCS/C1=C\C=c1/s/c(=C\c2sc3c4ccccc4ccc3[n+]2CCO)n(CC)c1=O
IC50 (CX-1; Homo sapiens, CX-1): 390 nM

CCn1c(=O)/c(=C2\Sc3ccc4ccccc4c3N2C)s/c1=C\c1sc2c3ccccc3ccc2[n+]1CC.[Cl-]
IC50 (CX-1; Homo sapiens, CX-1): 50 nM
IC50 (KB; Homo sapiens, KB): 340 nM
T/C (Mus musculus [15]): 112%

CCN1CCS/C1=C\C=c1/s/c(=C\c2sc3c4ccccc4ccc3[n+]2CCC(=O)O)n(CC)c1=O
IC50 (CX-1; Homo sapiens, CX-1): > 1500 nM
IC50 (KB; Homo sapiens, KB): > 15000 nM

CCN1CCS/C1=C\C=c1/s/c(=C\c2sc3c4ccccc4ccc3[n+]2CC)n(CC)c1=O
IC50 (CX-1; Homo sapiens, CX-1): 20 nM
IC50 (KB; Homo sapiens, KB): 320 nM

CC(=O)[O-].CCN1/C(=C/C=c2\s/c(=C\C3=[N+](CC)CCS3)n(CC)c2=O)C=Cc2ccccc21
IC50 (CX-1; Homo sapiens, CX-1): 160 nM
IC50 (KB; Homo sapiens, KB): 910 nM
T/C (Mus musculus [13]): 143%

CCCC[n+]1c(/C=c2\s/c(=C\C=C3/SCCN3CC)c(=O)n2CC)sc2c3ccccc3ccc21
IC50 (CX-1; Homo sapiens, CX-1): 30 nM
IC50 (KB; Homo sapiens, KB): 460 nM

CC(=O)[O-].CCn1c(=O)/c(=C2\Sc3ccccc3N2C)s/c1=C\C1CCC[n+]2c1sc1ccccc12 (stereo unspecified)
IC50 (CV-1 [7]): 2900 nM
IC50 (CX-1; Homo sapiens, CX-1): 230 nM
IC50 (KB; Homo sapiens, KB): 230 nM
T/C (Mus musculus [8]): >208%
LD50 [5]: 30 mg/kg
LD50 [6]: 3 mg/kg

CC(=O)[O-].CCn1c(=O)/c(=C2\SCCN2C)s/c1=C\c1sc2ccc3ccccc3c2[n+]1CC
IC50 (CX-1; Homo sapiens, CX-1): 160 nM
IC50 (KB; Homo sapiens, KB): 250 nM
T/C (Mus musculus [8]): 106%

CCn1c(=O)/c(=C2\C=CC=CN2C)s/c1=C\c1sc2ccccc2[n+]1CC
IC50 (CX-1; Homo sapiens, CX-1): 1760 nM
IC50 (KB; Homo sapiens, KB): 2170 nM

CC(=O)[O-].CCn1c(=O)/c(=C2\Sc3ccccc3N2C)s/c1=C\c1sc2ccccc2[n+]1CC
IC50 (CV-1 [7]): 1400 nM
IC50 (CX-1; Homo sapiens, CX-1): 60 nM
IC50 (KB; Homo sapiens, KB): 60 nM
T/C (Mus musculus [16]): 163%
TI (Mus musculus [17]): 59.4%
LD50 [5]: 30 mg/kg
LD50 [6]: 5 mg/kg
